This passage reports IC50 and EC50 results from ChEMBL document CHEMBL3351569, “Synthesis and antiproliferative activity of some new thieno[2,3-d]pyrimidin-4(3H)-ones containing 1,2,4-triazole and 1,3,4-thiadiazole moiety” (Eur J Med Chem, 2014).

Each structure is given as a SMILES string.

Tested on in one assay: not listed separately
The assay can be described thus: Cytotoxicity against human LEP-3 cells assessed as reduction in cell viability after 24 hrs by MTS assay. In kind it is cell-based. Particulars: LEP-3, 24 h. Put shortly:
(§1)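 Compounds were dissolved in DMSO at 4 mg/ml (stock) and diluted 1:10, 1:100, 1:1000 and 1:10 000. Cells were incubated 24 h with compound, with untreated cells in unmodified medium as the control. MTS reagent was then added for 2 h at 37°C under 5% CO2/95% air, and absorbance was read at 490 nm. Viability is expressed as % of untreated control (100%) at each concentration, and IC50/EC50 were calculated from it.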
On the technique in general: Tetrazolium dyes change colour on reduction, which living cells bring about.
Turning to `CCNc1nnc(Cc2nc3sc4c(c3c(=O)[nH]2)CCCC4)s1`, the IC50 came to 0.44 µM.

In the case of `O=c1[nH]c(Cc2nnc(Nc3ccccc3)s2)nc2sc3c(c12)CCCC3`, the IC50 turned out to be 3.17 µM.

On to `CCOC(=O)c1sc2nc(CC(=O)NNC(=S)Nc3ccccc3)[nH]c(=O)c2c1C`, for which the IC50 was 1500 µM.

Another assay has as its system MDA-MB-231. Kind of assay: Antiproliferative activity against human MDA-MB-231 cells by CellTiter-96 non-radioactive assay. In kind it is functional, cell-based.
Conditions: not given
Put shortly:
as §1
Take `CCn1c(S)nnc1Cc1nc2sc(C(=O)O)c(C)c2c(=O)[nH]1`: the EC50 came out at 1.16 µM.

With `NNC(=O)Cc1nc2sc3c(c2c(=O)[nH]1)CCCC3`, the EC50 was 1.54 µM.

Take `CCOC(=O)c1sc2nc(Cc3nnc(Nc4ccccc4)s3)[nH]c(=O)c2c1C`: the EC50 came to 0.0018 µM.

For the compound `Cc1c(C(=O)O)sc2nc(Cc3nnc(S)n3-c3ccccc3)[nH]c(=O)c12`, the EC50 is 0.3 µM.

For `CCn1c(S)nnc1Cc1nc2sc3c(c2c(=O)[nH]1)CCCC3`, the EC50 came out at 0.13 µM.

Regarding `CCNC(=S)NNC(=O)Cc1nc2sc3c(c2c(=O)[nH]1)CCCC3`, the EC50 turned out to be 1.8 µM.

Turning to `O=c1[nH]c(Cc2nnc(S)n2-c2ccccc2)nc2sc3c(c12)CCCC3`, the EC50 was 1.2 µM.

In another assay the test system is HepG2. Kind of assay: Cytotoxicity against human HepG2 cells assessed as reduction in cell viability after 24 hrs by MTS assay. In kind it is functional, cell-based. To be noted: HepG2, 24 h. The method in brief:
as §1
In the case of `CCNc1nnc(Cc2nc3sc4c(c3c(=O)[nH]2)CCCC4)s1`, the IC50 was found to be 0.21 µM.

On to `O=c1[nH]c(Cc2nnc(Nc3ccccc3)s2)nc2sc3c(c12)CCCC3`, for which the IC50 was found to be 1.23 µM.

Regarding `CCOC(=O)c1sc2nc(CC(=O)NNC(=S)Nc3ccccc3)[nH]c(=O)c2c1C`, the IC50 turned out to be 1.47 µM.

Regarding `CCOC(=O)c1sc2nc(Cc3nnc(Nc4ccccc4)s3)[nH]c(=O)c2c1C`, the IC50 came to 0.88 µM.

For `Cc1c(C(=O)O)sc2nc(Cc3nnc(S)n3-c3ccccc3)[nH]c(=O)c12`, the IC50 amounted to 0.29 µM.

Regarding `O=c1[nH]c(Cc2nnc(S)n2-c2ccccc2)nc2sc3c(c12)CCCC3`, the IC50 was 1800 µM.

For another assay, the system named is HepG2. Kind of assay: Antiproliferative activity against human HepG2 cells by CellTiter-96 non-radioactive assay. In kind it is functional, cell-based.
Conditions: not given
Put shortly:
as §1
In the case of `CCNC(=S)NNC(=O)Cc1nc2sc(C(=O)OCC)c(C)c2c(=O)[nH]1`, the EC50 amounted to 0.19 µM.

In the case of `CCn1c(S)nnc1Cc1nc2sc(C(=O)O)c(C)c2c(=O)[nH]1`, the EC50 worked out at 1.4 µM.

Take `NNC(=O)Cc1nc2sc3c(c2c(=O)[nH]1)CCCC3`: the EC50 worked out at 2.18 µM.

In the case of `CCn1c(S)nnc1Cc1nc2sc3c(c2c(=O)[nH]1)CCCC3`, the EC50 was 2.08 µM.

Consider `CCNc1nnc(Cc2nc3sc(C(=O)OCC)c(C)c3c(=O)[nH]2)s1`, for which the EC50 is 1.26 µM.

Take `CCNC(=S)NNC(=O)Cc1nc2sc3c(c2c(=O)[nH]1)CCCC3`: the EC50 came out at 1.02 µM.

The subject of the next assay is HeLa. Kind of assay: Cytotoxicity against human HeLa cells assessed as reduction in cell viability after 24 hrs by MTS assay. In kind it is functional, cell-based.
Conditions: not given
Put shortly: as §1
Take `CCNC(=S)NNC(=O)Cc1nc2sc(C(=O)OCC)c(C)c2c(=O)[nH]1`: the IC50 came out at 1.7 µM.

As to `CCNc1nnc(Cc2nc3sc4c(c3c(=O)[nH]2)CCCC4)s1`, the IC50 was found to be 3.8 µM.

`O=c1[nH]c(Cc2nnc(Nc3ccccc3)s2)nc2sc3c(c12)CCCC3`: the IC50 amounted to 1.85 µM.

With `CCOC(=O)c1sc2nc(CC(=O)NNC(=S)Nc3ccccc3)[nH]c(=O)c2c1C`, the IC50 turned out to be 9.3 µM.

On to `CCOC(=O)c1sc2nc(Cc3nnc(Nc4ccccc4)s3)[nH]c(=O)c2c1C`, for which the IC50 is 2.3 µM.

Turning to `CCn1c(S)nnc1Cc1nc2sc3c(c2c(=O)[nH]1)CCCC3`, the IC50 is 1.69 µM.

`CCNc1nnc(Cc2nc3sc(C(=O)OCC)c(C)c3c(=O)[nH]2)s1`: the IC50 was determined as 3.31 µM.

As for `O=c1[nH]c(Cc2nnc(S)n2-c2ccccc2)nc2sc3c(c12)CCCC3`, the IC50 amounted to 0.00095 µM.

For a further assay, the system named is HeLa. Kind of assay: Antiproliferative activity against human HeLa cells by CellTiter-96 non-radioactive assay. In kind it is functional, cell-based.
Conditions: not given
The method in brief:
as §1
For `CCn1c(S)nnc1Cc1nc2sc(C(=O)O)c(C)c2c(=O)[nH]1`, the EC50 is 2.34 µM.

`NNC(=O)Cc1nc2sc3c(c2c(=O)[nH]1)CCCC3`: the EC50 amounted to 2.52 µM.

On to `Cc1c(C(=O)O)sc2nc(Cc3nnc(S)n3-c3ccccc3)[nH]c(=O)c12`, for which the EC50 is 0.12 µM.

Take `CCNC(=S)NNC(=O)Cc1nc2sc3c(c2c(=O)[nH]1)CCCC3`: the EC50 came out at 0.032 µM.

Tested on in another assay: not listed separately
The assay can be described thus: Antiproliferative activity against human LEP-3 cells by CellTiter-96 non-radioactive assay. In kind it is cell-based.
Conditions: not given
Put shortly: as §1
With `CCNC(=S)NNC(=O)Cc1nc2sc(C(=O)OCC)c(C)c2c(=O)[nH]1`, the EC50 was 0.025 µM.

Turning to `CCn1c(S)nnc1Cc1nc2sc(C(=O)O)c(C)c2c(=O)[nH]1`, the concentration for a half-maximal effect (EC50) came out at 1.4 µM.

Turning to `NNC(=O)Cc1nc2sc3c(c2c(=O)[nH]1)CCCC3`, the EC50 was 2.21 µM.

On to `CCOC(=O)c1sc2nc(Cc3nnc(Nc4ccccc4)s3)[nH]c(=O)c2c1C`, for which the EC50 amounted to 0.26 µM.

On to `Cc1c(C(=O)O)sc2nc(Cc3nnc(S)n3-c3ccccc3)[nH]c(=O)c12`, for which the EC50 turned out to be 1.21 µM.

With `CCn1c(S)nnc1Cc1nc2sc3c(c2c(=O)[nH]1)CCCC3`, the EC50 worked out at 1.14 µM.

For the compound `CCNc1nnc(Cc2nc3sc(C(=O)OCC)c(C)c3c(=O)[nH]2)s1`, the EC50 is 0.31 µM.

`CCNC(=S)NNC(=O)Cc1nc2sc3c(c2c(=O)[nH]1)CCCC3`: the EC50 stood at 0.12 µM.

Take `O=c1[nH]c(Cc2nnc(S)n2-c2ccccc2)nc2sc3c(c12)CCCC3`: the EC50 came out at 0.46 µM.

For another assay, the system named is HT-29. Kind of assay: Antiproliferative activity against human HT-29 cells by CellTiter-96 non-radioactive assay.
Conditions: not given
In kind it is functional, cell-based. Put shortly: as §1
For `CCNC(=S)NNC(=O)Cc1nc2sc(C(=O)OCC)c(C)c2c(=O)[nH]1`, the EC50 stood at 0.089 µM.

In the case of `CCn1c(S)nnc1Cc1nc2sc(C(=O)O)c(C)c2c(=O)[nH]1`, the EC50 stood at 0.91 µM.

With `NNC(=O)Cc1nc2sc3c(c2c(=O)[nH]1)CCCC3`, the EC50 is 2.12 µM.

As to `CCOC(=O)c1sc2nc(Cc3nnc(Nc4ccccc4)s3)[nH]c(=O)c2c1C`, the EC50 was found to be 1.5 µM.

For the compound `Cc1c(C(=O)O)sc2nc(Cc3nnc(S)n3-c3ccccc3)[nH]c(=O)c12`, the EC50 is 0.86 µM.

Regarding `CCn1c(S)nnc1Cc1nc2sc3c(c2c(=O)[nH]1)CCCC3`, the EC50 was determined as 2.43 µM.

For `CCNc1nnc(Cc2nc3sc(C(=O)OCC)c(C)c3c(=O)[nH]2)s1`, the EC50 came out at 0.42 µM.

For `CCNC(=S)NNC(=O)Cc1nc2sc3c(c2c(=O)[nH]1)CCCC3`, the EC50 was determined as 0.04 µM.

`O=c1[nH]c(Cc2nnc(S)n2-c2ccccc2)nc2sc3c(c12)CCCC3`: the EC50 was determined as 1.8 µM.

A further assay concerns MDA-MB-231. The assay can be described thus: Cytotoxicity against human MDA-MB-231 cells assessed as reduction in cell viability after 24 hrs by MTS assay. In kind it is functional, cell-based. To be noted: MDA-MB-231, 24 h. Put shortly: as §1
Take `CCNC(=S)NNC(=O)Cc1nc2sc(C(=O)OCC)c(C)c2c(=O)[nH]1`: the IC50 was found to be 0.0391 µM.

On to `CCNc1nnc(Cc2nc3sc4c(c3c(=O)[nH]2)CCCC4)s1`, for which the IC50 came to 1.26 µM.

On to `O=c1[nH]c(Cc2nnc(Nc3ccccc3)s2)nc2sc3c(c12)CCCC3`, for which the IC50 worked out at 0.0374 µM.

On to `CCOC(=O)c1sc2nc(CC(=O)NNC(=S)Nc3ccccc3)[nH]c(=O)c2c1C`, for which the IC50 came out at 1.21 µM.

`CCNc1nnc(Cc2nc3sc(C(=O)OCC)c(C)c3c(=O)[nH]2)s1`: the IC50 stood at 0.0012 µM.

In the next assay the test system is HT-29. Kind of assay: Cytotoxicity against human HT-29 cells assessed as reduction in cell viability after 24 hrs by MTS assay. Particulars: HT-29, 24 h. In kind it is functional, cell-based. The method in brief: as §1
For `CCNc1nnc(Cc2nc3sc4c(c3c(=O)[nH]2)CCCC4)s1`, the IC50 stood at 0.097 µM.

As to `O=c1[nH]c(Cc2nnc(Nc3ccccc3)s2)nc2sc3c(c12)CCCC3`, the IC50 was found to be 0.13 µM.

For `CCOC(=O)c1sc2nc(CC(=O)NNC(=S)Nc3ccccc3)[nH]c(=O)c2c1C`, the IC50 worked out at 0.00156 µM.

Usually IC50 stands for the concentration at which inhibition is half-maximal. What is called EC50 is the concentration giving half of the maximal effect.
